Measured values reported in ChEMBL document CHEMBL1137687, “Anti-HIV evaluation of benzo[d]isothiazole hydrazones” (Eur J Med Chem, 2009).

Legend:
[1] = tested on: Human immunodeficiency virus 1; assay: Antiviral activity against NNRTI-resistant HIV1 with reverse transcriptase Y181C mutation in human MT4 cells assessed as protection against virus-induced cytopathogenicity after 4 days by MTT assay; type: functional, organism-based; conditions: Human immunodeficiency virus 1, MT4, 96 h
How it was run: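 Y181C virus (NIH N119) came from an AZT-sensitive clinical isolate passaged in CEM then MT-4 cells with nevirapine; stock 1.2×10⁸ CCID50/mL. It infected 1×10⁴ MT-4 cells/well (RPMI 1640, 10% FCS, 37 °C, 5% CO2) with compound dilutions from 100 mM DMSO stock, at a dose giving full cytopathogenicity by day 4. Readout MTT; EC50 = 50% protection.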

[2] = Cytotoxicity against mock-infected human MT4 cells after 4 days by MTT assay; type: cell-based
How it was run: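 Mock-infected MT-4 cells, 1 × 10⁴ per well in RPMI 1640 with 10% FCS, 37 °C, 5% CO₂. Exposed to serial compound dilutions from a 100 mM DMSO stock diluted in medium, in parallel with the antiviral assay. Viability read by MTT. CC₅₀ taken as concentration reducing viability of mock-infected cells by 50%.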

[3] = tested on: Human immunodeficiency virus 1; assay: Antiviral activity against NNRTI-resistant HIV1 3B with reverse transcriptase K103R+V179D+P225H mutation in human MT4 cells assessed as protection against virus-induced cytopathogenicity after 4 days by MTT assay; type: functional, organism-based; conditions: Human immunodeficiency virus 1, 3B, MT4, 96 h
How it was run: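 K103R+V179D+P225H (EFV^R) virus, from IIIB passaged in MT-4 cells under efavirenz; stock 4.0×10⁷ CCID50/mL. Added to 1×10⁴ MT-4 cells/well (RPMI 1640, 10% FCS, 37 °C, 5% CO2) with compound dilutions from 100 mM DMSO stock, amount causing complete cytopathogenicity at day 4. Viability by MTT; EC50 = concentration giving 50% protection.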

[4] = tested on: Human immunodeficiency virus 1; assay: Antiviral activity against wild type HIV1 3B assessed as protection as protection against virus-induced cytopathogenicity after 4 days by MTT assay; type: functional; conditions: Human immunodeficiency virus 1, 3B, 96 h
How it was run: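 HIV-1 IIIB from supernatants of persistently infected H9/IIIB cells. MT-4 cells, 1 × 10⁴ per well in RPMI 1640 with 10% FCS, exposed to serial compound dilutions (100 mM DMSO stock diluted in medium). Virus inoculum sized in CCID₅₀ to give complete cytopathogenicity by day 4. Incubated at 37 °C, then viability read by MTT. EC₅₀ taken as concentration giving 50% protection from virus-induced cytopathogenicity.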

[5] = tested on: Human immunodeficiency virus 1; assay: Antiviral activity against NNRTI-resistant HIV1 3B with reverse transcriptase K103N+Y181C mutation in human MT4 cells assessed as protection against virus-induced cytopathogenicity after 4 days by MTT assay; type: functional, organism-based; conditions: Human immunodeficiency virus 1, 3B, MT4, 96 h
How it was run: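 MT-4 cells (RPMI 1640, 10% FCS, 37 °C, 5% CO2), 1×10⁴/well, with compound serial dilutions from 100 mM DMSO stock, infected with K103N+Y181C virus (NIH A17, from IIIB passaged in H9 cells with BI-RG 587; stock 2.1×10⁷ CCID50/mL) at dose giving full cytopathogenicity by day 4. MTT viability; EC50 = 50% protection.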

Row | Structure (SMILES) | EC50 [1] [µM] | CC50 at 96 h [2] [µM] | EC50 [3] [µM] | EC50 [4] [µM] | EC50 [5] [µM]
1 | O=c1c2ccccc2sn1/N=C/c1ccco1 | > 18 | 18 | > 18 | > 18 | > 18
2 | O=c1c2ccccc2sn1/N=C/c1ccc2c(c1)OCO2 | > 17 | 17 | > 17 | > 17 | > 17
3 | Cc1ccc2sn(/N=C/c3cccc(F)c3)c(=O)c2c1 | > 30 | 30 | > 30 | > 30 | > 30
4 | Cc1ccc2sn(/N=C/c3ccccc3F)c(=O)c2c1 | > 18 | 18 | > 18 | > 18 | > 18
5 | COc1cc(/C=N/n2sc3ccccc3c2=O)ccc1O | > 15 | 15 | > 15 | > 15 | > 15
6 | O=c1c2ccccc2sn1/N=C/c1ccccc1O | > 18 | 18 | > 18 | > 18 | > 18
7 | O=c1c2ccccc2sn1/N=C/c1cccc([N+](=O)[O-])c1 | 13 | > 100 | 11 | 36 | 57
8 | Cc1ccc2sn(/N=C/c3cccc([N+](=O)[O-])c3)c(=O)c2c1 | 32 | > 100 | 18 | 48 | 83
9 | Cc1ccc2sn(/N=C/c3ccc([N+](=O)[O-])cc3)c(=O)c2c1 | ≥ 100 | > 100 | 72 | > 100 | > 100
10 | Cc1ccc2sn(/N=C/c3ccccc3O)c(=O)c2c1 | > 30 | 30 | > 30 | > 30 | > 30
11 | O=c1c2ccccc2sn1/N=C/c1cccc(Cl)c1 | ≥ 100 | > 100 | 68 | 100 | ≥ 100
12 | O=c1c2ccccc2sn1/N=C/c1ccc(Cl)cc1 | ≥ 11 | 26 | 2.9 | > 26 | > 26
13 | COc1ccc(/C=N/n2sc3ccccc3c2=O)cc1 | > 19 | 19 | > 19 | > 19 | > 19
14 | O=c1c2ccccc2sn1/N=C/C=C/c1ccccc1 | > 18 | 18 | > 18 | > 18 | > 18
15 | Cc1ccc2sn(/N=C/c3ccccc3)c(=O)c2c1 | ≥ 33 | 44 | ≥ 33 | ≥ 33 | > 44
16 | O=c1c2ccccc2sn1/N=C/c1ccccc1 | > 17 | 17 | 8.6 | 11 | > 17
17 | O=c1c2ccccc2sn1/N=C/c1ccccc1F | > 20 | 20 | > 20 | ≥ 11 | > 20

Row | Structure (SMILES) | EC50 [1] [µM] | CC50 at 96 h [2] [µM] | EC50 [3] [µM] | EC50 [4] [µM] | EC50 [5] [µM]
18 | O=c1c2ccccc2sn1/N=C/c1ccc(F)cc1 | > 17 | 17 | ≥ 17 | 4.4 | > 17
19 | O=c1c2ccccc2sn1/N=C/c1ccc(O)cc1O | > 21 | 21 | > 21 | > 21 | > 21
20 | O=c1c2ccccc2sn1/N=C/c1ccc(O)c(O)c1 | > 44 | 44 | > 44 | > 44 | > 44
21 | Cc1ccc2sn(/N=C/c3ccc(F)cc3)c(=O)c2c1 | > 15 | 15 | 7.3 | > 15 | > 15
22 | O=c1c2ccccc2sn1/N=C/c1ccc([N+](=O)[O-])cc1 | 29 | > 100 | 33 | 45 | 36
23 | O=c1c2ccccc2sn1/N=C/c1ccc([N+](=O)[O-])cc1[N+](=O)[O-] | – | > 100 | > 100 | > 100 | > 100
24 | Cc1ccc2sn(/N=C/c3ccccc3Cl)c(=O)c2c1 | 100 | > 100 | 79 | 82 | > 100
25 | Cc1ccc2sn(/N=C/c3cccc(Cl)c3)c(=O)c2c1 | > 59 | 59 | 25 | > 59 | > 59
26 | Cc1ccc2sn(/N=C/c3ccccc3[N+](=O)[O-])c(=O)c2c1 | > 100 | > 100 | 100 | > 100 | > 100
27 | O=c1c2ccccc2sn1/N=C/c1ccc(O)cc1 | > 18 | 18 | 8.4 | > 18 | > 18
28 | CCCCCCCCCCC/C=N/n1sc2ccccc2c1=O | > 17 | 17 | > 17 | > 17 | > 17
29 | Cc1ccc2sn(/N=C/c3ccc(Cl)cc3)c(=O)c2c1 | 22 | 57 | 11 | 24 | 33
30 | Cc1ccc2sn(/N=C/c3ccc([N+](=O)[O-])cc3[N+](=O)[O-])c(=O)c2c1 | > 100 | > 100 | > 100 | > 100 | > 100
31 | O=c1c2ccccc2sn1/N=C/c1cccc(F)c1 | > 15 | 15 | 9 | > 15 | > 15
32 | O=c1c2ccccc2sn1/N=C/c1cccc(O)c1 | > 15 | 15 | > 15 | > 15 | > 15
33 | O=c1c2ccccc2sn1/N=C/c1ccccc1[N+](=O)[O-] | 20 | 68 | 20 | 19 | 33
34 | O=c1c2ccccc2sn1/N=C/c1ccccc1Cl | 26 | 47 | 24 | 20 | > 47
